We go through 38 variants from the RNAGym collection of RNA variant scans (doi:10.1126/science.aae0568).

B1: tRNA (parent)
chain: GUUCCGUUGGCGUAAUGGUAACGCGUCUCCCUCCUAAGGAGAAGACUGCGGGUUCGAGUCCCGUACGGAACG

Variants at the floor of the assay were thinned out.

The series covers variants of B1. Briefly: yeast fitness relative to wild type (ratio to wild type); higher = fitter; tRNA-Arg(CCU), competitive growth, 37 C, YPD. The essentials: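 Genotype frequency changes were the basis for Darwinian fitness relative to wild type. The frequencies came from 100-nucleotide paired-end sequencing of gene amplicons from the start population and each end population of pooled yeast strains with tRNA-Arg(CCU) gene variants at the native locus. Competition ran in YPD at 37°C for 24 hours in six replicates, genotypes needed ≥ 100 starting reads, and estimates < 0.5 were set to 0.5.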
For GAUCCGUUGGCGUAAUGGUAACGCGUCUCCCUUUUAAAGAGAAGACUGCGAGUUAGAGUCCCGUUCGGAACG [U2A C33U C34U G38A G51A C55A A65U], the yeast fitness was ≤ 0.5.

As for GAUCCGUUCGCGUAAUGGUAACGCGUCUCCCUCCAGAGGAGAAGACUGCGGGUUCGAGUCCCGUACGGAACG [U2A G9C U35A A36G], the yeast fitness is ≤ 0.5.

As for GAUCCGUUCGCGAAGUGGUAACGCGUCUCCCUACUAUGGAGAAGACUGCCGGUUCGAGUCUCGUACGGAACG [U2A G9C U13A A15G C33A A37U G50C C61U], the yeast fitness was 0.58.

As to GAUCCGUUGGCGUAAUGGUAACGGGUCUCCCUCCUAAGGAGAUGAUUGCGGGUUCGAGUCCCGUACGGAACG [U2A C24G A43U C46U], the yeast fitness worked out at 0.542.

Regarding GAUCCGUUGGCGUAAUGGUAACGUGUCUCCCUCCUAAGGAGAAGUCUGCGGGUUCGAGUCCCGUACAGAACG [U2A C24U A45U G67A], the yeast fitness is ≤ 0.5.

As for GAUCCGUUAGCGUAAUGGUAACGCGUCUCCCUACUAAGGAGAAGACUGCGGGUUCGAGUCCCGUACGAAACG [U2A G9A C33A G68A], the yeast fitness is ≤ 0.5.

Turning to GAUCCGUUGACGUAAUGGUGACGCGUCUCCCUCCCAAGGAGAAGACUGCGGGUUCGAGUCCCGUACGGAACG [U2A G10A A20G U35C], the yeast fitness was ≤ 0.5.

GAUCCAUUGGCGUAACGGUAACGCGUCACCCUCCUAAGGAGAAGACUGCAGGUUCGAGUCCCGUACGGAACG [U2A G6A U16C U28A G50A]: the yeast fitness is ≤ 0.5.

Turning to GAUCCGUUGGCGUAAUGGUAACGCGUCUCCCUGCUAAGGAGCAGACUGCGGGUUCGAGUCCCAUACGGAACG [U2A C33G A42C G63A], the yeast fitness is ≤ 0.5.

As for GAUCCGUUGGCGUAAUGGUAACGCGUCUACCUCCUAAGGAGGAGACUGUGGGUACGAGUGCCGUACGAAACG [U2A C29A A42G C49U U54A C60G G68A], the yeast fitness was ≤ 0.5.

For the variant GAUCCGUUGGCGUAAUGGUAACGCGUCUCCCUCCUAAGGAGAAGACUGCGGGUUAGAGUCCCGUACGGUACG [U2A C55A A69U], the yeast fitness was ≤ 0.5.

On to GAUCCGUUGGCGUAAUGGUAACGUGUCUCCCUCCUAAGGAGAAGACUGCGGGUUCGAGUCCCGUACGGAACG [U2A C24U], for which the yeast fitness is 0.95.

For the variant GAUCCAUUGGCGUAAUGGUAACGCGUCGCCCUCCUAAGGAGAAGACUGCGGGUUCGAGUCCCGUACGGAACG [U2A G6A U28G], the yeast fitness is ≤ 0.5.

With GAUCCGUUGGCGUAAUGGUAACGCGUUUCCCUCCUAAGGAGAAGACUGCGGGUUCGAGUCCCGUACAGAACG [U2A C27U G67A], the yeast fitness was 0.531.

For GAUCCGUUGGCGUAAUGGUAACGCGUCUCCGUCCUAAGGAGAAGACUGCGGGUUCGAGUCCCGUGCGGAACG [U2A C31G A65G], the yeast fitness amounted to 0.642.

Turning to GAUCCGUUGGCGUAAUGGUAACGCGUGUCCCUCCUAAGGAGAAGACUGCGGGUUCGAGUCCCGUACGGAACG [U2A C27G], the yeast fitness stood at 0.764.

For the variant GAUCCGUUGGCGUAAUGGUAACGCGUCUCACUCCUAAGGAGAAGACUGCGGGUUCGAGUCCCGUACGGAACG [U2A C30A], the yeast fitness was 0.819.

As for GAUCCGUUGGCGUAAUGGUAACGCGUCUCCCUCCUAAGGAGAAGAUUGCGGGUUCGAGUCCCGUACGGAACG [U2A C46U], the yeast fitness was found to be 1.06.

With GAUCCGUUGGCGUAAUGGUAACGCGUCUCCCUCCUAAGGAGAAGAAUGCGGGUUCGAGUCCCGUACGGAACG [U2A C46A], the yeast fitness was 1.03.

For GAUCCGUUGGCGUAAUGGUAACGCGUAUCCCUCUUAAGGAGAAGACUGCGGGUUCGAGUCCCGUACGGAACG [U2A C27A C34U], the yeast fitness is ≤ 0.5.

Consider GAUCCGUUGGCGUAAUGGUAACGCGUCUCCCUCGUGAGGAGAUGACUGCGGGUUCGAGUCCCGUACGGAACG [U2A C34G A36G A43U], for which the yeast fitness was ≤ 0.5.

As for GAUCCGUUGGCGUAAUGGUAACGUGUCUCCCUCCUAAGGAGAAGACCGCGGGUUCGAGUUCCGUACGGAACG [U2A C24U U47C C60U], the yeast fitness was ≤ 0.5.

With GAUCCGUUAGCGUAAUGGUAACGCGUCUCCCUCCUAGGGAGAAGACUGCGGGUUCGAAUCCCGUACGGAACG [U2A G9A A37G G58A], the yeast fitness was ≤ 0.5.

Turning to GAUCCGUUAGCGUAAUGGUAACGCGUCUCCCUCCUAAGGAGAAGACUGAGGGUUCGAGUCCCGUACGGAACG [U2A G9A C49A], the yeast fitness is ≤ 0.5.

On to GAUCCGUUGGCGUAAUGGUAACGUGUCUUCCUUGUAAGGAGUAGACUGCGGGUUCGAAUCCCGUACGGAACG [U2A C24U C29U C33U C34G A42U G58A], for which the yeast fitness came out at 0.56.

In the case of GAUCCGUUAGCGUAAUGGUCACGUGUCUCCCUCCUAAGGAGAAGACUGCGGGUUCGAGUCGCGUACGGAACG [U2A G9A A20C C24U C61G], the yeast fitness was ≤ 0.5.

In the case of GAUCCGUUGACGUAAUCGUAACGCGUCUCCCUCCCAAGGAGAAGACUGCGGGUUGGAGUCCCGUACGGAACG [U2A G10A G17C U35C C55G], the yeast fitness is ≤ 0.5.

GAUCCGUUAGCGAAAUGGUAACGAGUCUCCCUCCUAAGGAGAAGACUGCGGGUUCGAGUCCCGUACGGAACG [U2A G9A U13A C24A]: the yeast fitness was ≤ 0.5.

Consider GAUCCGUUCGCGUCAUGGUAACGCGUCUCCCUCUUAAGGAGAAGACUGCGGGUUCGAGUGCCGUACGGAACG [U2A G9C A14C C34U C60G], for which the yeast fitness stood at 0.551.

Turning to GAUCCGUUGGCGUAAUGGUAACGCGUCUCCCUCCUAAGGAGAAGACUGUGGGUUCGAGUCCCGUACGGAACG [U2A C49U], the yeast fitness is 0.981.

As to GAUCCGUUCGCGUAAGGGUAACGCGUCUCCCGCCUAAGGAGAAGACAGCGGGUUCGCGUCCUGUACGGAACG [U2A G9C U16G U32G U47A A57C C62U], the yeast fitness is ≤ 0.5.

Take GAUCCGUUGGCGUAAUGGUAACGUGUCUCCCUCCUAAGGAGAAGACUGCGGGUUCGAGUCCCGUACGGACCG [U2A C24U A70C]: the yeast fitness was 0.894.

With GAUCCGUUGGCGUAAUGGUAACGCGUCUCCCUCCUAAGGAGAAGACUGCGGGUUCGAGUCUCGUACGGAGCG [U2A C61U A70G], the yeast fitness is 0.571.

For the variant GAUCCCUUGGCGUAAUGGUAACGCGUCUCCCUCCUAAAGAGAAGACUGCGGGUUCGAGUCCCGUACGAAACG [U2A G6C G38A G68A], the yeast fitness was ≤ 0.5.

For GAUCCGUUGGUGUAAUGGUAACACGUCUGCCUCCUAAGGAGAAGACUGCGGGUUCGAGUCCCGUACGGAACG [U2A C11U G23A C29G], the yeast fitness was 0.527.

As to GAUCCGUUGGUGUAAUGGGAACGCGUCUCCCUCCUAAGGAGUAGACUACGGGUUCGAGUCCCGUACGGAACG [U2A C11U U19G A42U G48A], the yeast fitness was ≤ 0.5.

Regarding GAUCCGUUGGCGUAAUGGUAACGCGUCUCUCUCCUAAGGAGGAGACUGCGGGUUCGAGUGCGGUGUGGAACG [U2A C30U A42G C60G C62G A65G C66U], the yeast fitness is ≤ 0.5.

As to GAUCCGUUGGCGUAAUGGUAACGCGUCUCCAUCCUAAGGUGAAGACUGCGGGGUCCAGUCCGGUACGGAACG [U2A C31A A40U U53G G56C C62G], the yeast fitness is ≤ 0.5.
